Measured values published in PubChem BioAssay AID1296 (Columbia University Molecular Screening Center, 2008).
Hit rate of the full screen: of about 130,000 compounds, about 1,000 (0.77%) were called active. About 1% were inconclusive and are not listed.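 Rule for the calls: active = activation at 2 µM above a set limit, confirmed on inspection of the cell images; inconclusive = above the set limit but not confirmed on image inspection; inactive = the rest.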 The sample as a whole holds a higher share of actives than the screen did.

assay: insulin gene promoter stimulation in islet cells – imaging, TRM-6 cells (human fetal islet line), eGFP reporter, cell count, primary screen (AID 1296;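 for activation: share of cells whose green reporter signal exceeds an intensity cutoff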); details: at 2 µM; activation: stronger effect = higher value, plate-scaled: unstimulated 0, stimulated control 100; normalized cell count: measured here: cell count (toxicity)
Method in brief: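 System – TRM-6 insulin promoter–eGFP reporter cells · Probe or stimulus – 0.75 µM tamoxifen as reporter inducer · Dosing – single-point 2 µM compound dose · Incubation – tamoxifen pre-incubation 15 h overnight, then compound exposure 48 h at 37 °C · Measured by – fixed-cell fluorescence microscopy, eGFP plus Hoechst · Evaluation – percent GFP-positive cells normalized to per-plate controls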

Structure (SMILES)	activation	normalized cell count
CC(C)CCC(C)NC(=O)c1ccc2nccnc2c1 (stereo unspecified)	6.67% (inactive)	43.3%
COc1cc(/C=C/C(=O)OCC(=O)Nc2cccc(Oc3ccccc3)c2)ccc1O	3.57% (inactive)	105%
O=C(Nc1ccccc1C(=O)NCCCn1ccnc1)c1ccc(Cl)cc1Cl	289% (inactive)	61.3%
O=C(CSc1ncnc2scc(-c3ccccc3)c12)NCc1ccc2c(c1)OCO2	0% (inactive)	109%
COc1cc(/C=N/NC(=O)c2cc(C)n(-c3ccc(F)cc3)c2C)cc(OC)c1O	129% (inactive)	121%
CC(C)NC(=O)C(=O)N/N=C/c1ccco1	0% (inactive)	130%
CCN(CC)S(=O)(=O)c1cc(C(=O)Nc2ccccn2)ccc1C	309% (inactive)	42.6%
CCCn1c(=S)[nH]c2ccc(C(F)(F)F)cc21	205% (active)	78%
CCOC(=O)CNC(=O)CSc1ccc2nnc(-c3cccnc3)n2n1	0% (inactive)	132%
O=C(Nc1ccncc1)c1cc2ccccc2o1	342% (inactive)	93.3%
COCCn1c(SCC(=O)Nc2ccc3c(c2)CCC3)nc2ccccc2c1=O	1.3% (inactive)	117%
O=C(CSCc1ccc([N+](=O)[O-])cc1)Nc1cccc(C(=O)Nc2ccccc2C(=O)O)c1	8.33% (inactive)	107%
O=C(Nc1ccccc1N1CCCCC1)c1cccc(F)c1	5.71% (inactive)	92.9%
CC(C)(C)NCCCOc1ccc(Cl)cc1C(C)(C)C	108% (inactive)	74%
CC1(C)C2CC=C(/C=N/NC(=O)c3ccc(Cl)cc3)C1C2 (stereo unspecified)	-3.33% (inactive)	104%
COc1ccc(OC(C)C(=O)Nc2cccnc2)cc1 (stereo unspecified)	-8.57% (inactive)	50%
c1ccc(CC2CCN(c3nc4ccccc4n4cnnc34)CC2)cc1	-7.14% (inactive)	111%
Cc1ccc(/C=N/NC(=O)Cn2ccc(C(F)(F)F)n2)o1	8.33% (inactive)	128%
O=C(CN1C(=O)NC2(CCCCCC2)C1=O)NC1CC1	542% (active)	78.5%
O=C(CN(c1ccccc1)S(=O)(=O)c1ccc(Cl)cc1)Nc1ccccc1C(=O)N1CCCC1	93.5% (active)	74.8%
CN(C)c1ccc(/C=C2\NC(=S)N(Cc3ccccc3)C2=O)cc1	170% [may fluoresce] (active)	95.4%
Cc1ccccc1C(OCCN(C)C)C1CCCCC1 (stereo unspecified)	-9.38% (inactive)	72.9%

Structure (SMILES)	activation	normalized cell count
O=C1OC(NC(=O)c2ccccc2)C(N2CCOCC2)=C1Cl (stereo unspecified)	162% (active)	118%
O=C(Nc1cccc(Cl)c1)Nc1nnc(-c2ccccc2)o1	4.65% (inactive)	60.8%
Cc1cccc(NC(=O)C2CC(=O)OC23CCCC3)c1 (stereo unspecified)	7.14% (inactive)	75.4%
O=C(Cc1coc2ccc3ccccc3c12)NCc1cccs1	-2.94% (inactive)	153%
NC(=O)c1ccc(CN2CCC(Cc3ccccc3)CC2)cc1	347% (active)	40.1%
O=C(COc1ccc2c(C(F)(F)F)cc(=O)oc2c1)Nc1ccc2c(c1)OCCO2	2.7% (inactive)	112%
Cn1nc(-c2ccccc2)c(-c2nc(-c3ccc(Cl)cc3)no2)c1Cl	471% (active)	71.1%
CCOC(=O)c1c(NC(=O)C2CC=CCC2C(=O)O)sc(C)c1CC (stereo unspecified)	-5.88% (inactive)	110%
OC1CSc2nc3ccccc3n2C1 (stereo unspecified)	0% (inactive)	81.8%
CSCc1ccc(C(=O)Nc2cc(C)cc(C)c2)cc1	-9.09% (inactive)	139%
COc1ccc(N(C(=O)c2ccc(C)cc2)S(=O)(=O)c2cccs2)cc1	3.85% (inactive)	171%
Cc1ccc(-n2ncc3c(Nc4cccc(C(=O)O)c4)ncnc32)cc1	6.67% (inactive)	45%
COC(=O)c1ccc(CSc2ccccc2C)o1	230% (active)	122%
COC(=O)c1ccc(COC(=O)c2c(C)nn(Cc3ccccc3Cl)c2Cl)o1	5.26% (inactive)	164%
CN(C)c1nnnn1-c1ccc(Cl)cc1	0% (inactive)	128%
O=C(CSc1nn(-c2ccc(F)cc2)c(=S)s1)NC1CCS(=O)(=O)C1 (stereo unspecified)	5.88% (inactive)	104%
Cc1ccc(NC(=O)c2ccn(C(=O)Nc3ccccc3)n2)c(C)c1	0% (inactive)	123%
COC(=O)CSc1nnc(-c2cccnc2)o1	5.13% (inactive)	134%
COc1ccc(CC(=O)NCc2nnc(SCC(=O)Nc3nccs3)n2C)cc1	330% (active)	83.7%
Cc1[nH]c2ccccc2c1SCC(=O)Nc1nccs1	5.56% (inactive)	140%
Clc1ccc(-c2nnc(-c3ccccc3)nc2N2CCSCC2)cc1	-5.41% (inactive)	97.6%
COc1ccc(OCC(=O)N2CCN(C(=O)c3cccs3)CC2)cc1	9.09% (inactive)	125%

Structure (SMILES)	activation	normalized cell count
Cc1ccc(C(=O)CSc2nc3ccccc3c(=O)n2N)o1	-5.26% (inactive)	137%
Cc1cccc2cc(CN(Cc3cccs3)C(=S)NCc3ccco3)c(=O)[nH]c12	-7.94% (inactive)	94.8%
Cc1ccc(C(=O)N/C(=C\c2cccs2)C(=O)NCCc2ccccn2)cc1C	392% (active)	87.4%
CN(C)CCCCCN(C)Cc1cc2ccccc2o1	319% (active)	86.1%
CCOC(=O)c1[nH]c2ccc(OC)cc2c1NC(=O)N1CCOCC1	3.57% (inactive)	45.3%
Cc1ccc(-n2c(Cc3cccs3)nnc2SCC(=O)OC(C)C)cc1	-7.69% (inactive)	48%
CCCC(=O)C1CCN(Cc2ccccc2)CC1	0% (inactive)	122%
CC(C)C[C@@H](N)c1nnc(SCC(=O)c2ccc(Cl)cc2)o1	533% (active)	62.6%
CCn1c(SCC(=O)Nc2nccs2)nnc1-c1ccco1	0% (inactive)	131%
Cc1ccc(C(=O)N/C(=C/c2cccs2)C(=O)N2CCCCC2)cc1	0% (inactive)	111%
COc1ccc(C(=O)NC(=S)NNC(=O)CCc2ccccc2)cc1	-3.57% (inactive)	91.6%
O=C(CSc1nnc(Cn2cnc3ccccc32)o1)c1ccccc1	0% (inactive)	112%
Cn1nc(-c2ccc(N3CCOCC3)c(NC(=O)c3ccccc3)c2)c2ccccc2c1=O	0% (inactive)	95.6%
CCCC(=O)NC(Nc1ccccc1OC)C(Cl)(Cl)Cl (stereo unspecified)	-4.35% (inactive)	88%
Cc1cc(NC(=O)COC(=O)COc2ccc(Cl)cc2C)c([N+](=O)[O-])cc1C	0% (inactive)	143%
Cc1ccc(C(C)(C)C)c(OCCCCN2CCCC2)c1	-1.96% (inactive)	97.2%
Cc1cs/c(=N\N=C\c2ccc(O)cc2)n1Cc1ccco1	-7.69% (inactive)	109%
O=C(CCc1[nH]c2ccccc2c1Sc1ccccc1)N(CCO)CCO	-6.9% (inactive)	121%
O=Cc1cn(Cc2ccccc2)nc1-c1cccnc1	2.44% (inactive)	212%
CC(Sc1nncn1C)C(=O)Nc1cc(C(F)(F)F)ccc1N1CCOCC1 (stereo unspecified)	0% (inactive)	135%
CCNC(=S)N(CCc1c(C)[nH]c2ccc(C)cc12)Cc1ccco1	340% (active)	55.7%
N#C/C(=C/c1ccc(N2CCOCC2)o1)C(=O)N1CCOCC1	7.69% (inactive)	59.4%

Structure (SMILES)	activation	normalized cell count
CCCc1nc2c([nH]1)C(c1cccnc1)C(C#N)=C(N)O2 (stereo unspecified)	-6.67% (inactive)	147%
COc1cc(NC(=S)NNC(=O)CC(C)C)c(OC)cc1Cl	9.38% (inactive)	70.7%
COc1ccc(-c2noc(CSc3ccc(C)cc3)n2)cc1	521% (active)	77.9%
O=C(Nc1ccccc1)c1ccc2nsnc2c1	193% (active)	111%
CC(C)(C)N1CC(c2nc3ccccc3n2Cc2ccc(F)cc2)CC1=O (stereo unspecified)	80% (active)	127%
O=C(NCN1CCN(CCO)CC1)c1cnccn1	6.67% (inactive)	83.1%
O=C(Nc1ccccc1)N1CCN(Cc2ccccc2)CC1	4.22% (inactive)	57.8%
Cc1ccsc1C1C(C#N)=C(N)OC2=C1C(=O)CC(C)(C)C2 (stereo unspecified)	0% (inactive)	62.4%
CCN(CC(=O)NC(=O)NCc1ccccc1)Cc1nc2ccccc2c(=O)[nH]1	8.33% (inactive)	68.7%
CCS(=O)(=O)c1ccc2oc(SCC(=O)N3c4ccccc4CC3C)nc2c1 (stereo unspecified)	457% (active)	101%
CC(C)CCNC(=O)CC1C(=O)N(Cc2ccccc2)C(C)c2nc3ccccc3n21 (stereo unspecified)	127% (inactive)	118%
Cc1noc(C)c1CCC(=O)O	5.56% (inactive)	134%
COc1ccc(N2CCN(C(=O)COc3ccc4c(C)cc(=O)oc4c3)CC2)cc1	-8.33% (inactive)	132%
COc1ccc(-c2nc3ccccc3n2CCC(C)C)cc1OC	-9.86% (inactive)	74.4%
COC(=O)Nc1sc2nc(C)cc(C)c2c1-n1cccc1	-3.7% (inactive)	74.8%
CCOc1ccc(NC(=S)NC(=O)/C=C/c2ccc(OC)cc2)c([N+](=O)[O-])c1	8.82% (inactive)	139%
CCN(CC)CCn1c(/N=C/c2cc(Br)ccc2O)nc2ccccc21	149% (inactive)	133%
Cc1nn(-c2ccccc2)c(C)c1/C=C/C(=O)OC(C)C(N)=O (stereo unspecified)	-68.8% (inactive)	181%
Cc1ccc(S(=O)(=O)NC(=O)COc2ccccc2C)cc1	-81.2% (inactive)	150%
COc1ccc(C(=O)CSc2n[nH]c(N)n2)cc1	7.41% (inactive)	116%
O=C(COC(=O)c1cc(S(=O)(=O)N2CCCCC2)ccc1Cl)NCc1ccco1	-5.56% (inactive)	260%
COc1cccc(NC(=O)CN(C)C(C)C(=O)Nc2ccc(C#N)cc2)c1 (stereo unspecified)	8.11% (inactive)	96.1%
